Source: ChEMBL document CHEMBL1155882, “Selective nucleoside triphosphate diphosphohydrolase-2 (NTPDase2) inhibitors: nucleotide mimetics derived from uridine-5'-carboxamide” (J Med Chem, 2008)
Calls of active or inactive are those of the source. No cut-off for these calls is given here.

Assays:
[1] = target: P2Y purinoceptor 6 (Rattus norvegicus) (UniProt Q63371); assay: Antagonist activity at rat P2Y6 receptor expressed in human 1321N1 cells assessed as inhibition of UDP-induced intracellular calcium mobilization by NOVOstar plate reader
[2] = target: T1, Ectonucleoside triphosphate diphosphohydrolase 8 (Homo sapiens, UniProt Q5MY95); assay: Inhibition of human NTPDase 8 expressed in COS7 cells; assay type: cell-based, COS-7
T1 sequence (Q5MY95 whole entry): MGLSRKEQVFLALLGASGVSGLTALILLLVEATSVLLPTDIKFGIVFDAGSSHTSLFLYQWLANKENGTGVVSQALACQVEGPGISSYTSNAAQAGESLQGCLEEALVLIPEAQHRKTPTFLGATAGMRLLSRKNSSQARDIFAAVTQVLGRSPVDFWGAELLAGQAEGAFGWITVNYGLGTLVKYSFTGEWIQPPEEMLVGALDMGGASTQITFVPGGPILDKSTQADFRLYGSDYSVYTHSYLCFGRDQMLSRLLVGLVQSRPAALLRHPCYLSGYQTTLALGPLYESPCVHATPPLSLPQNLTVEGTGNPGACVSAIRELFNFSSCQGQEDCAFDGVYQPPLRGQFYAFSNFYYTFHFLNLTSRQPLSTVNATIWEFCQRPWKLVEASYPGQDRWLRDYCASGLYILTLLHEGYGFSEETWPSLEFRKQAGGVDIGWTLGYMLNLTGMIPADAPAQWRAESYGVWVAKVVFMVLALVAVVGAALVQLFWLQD
How it was run: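 NTPDase2 membranes come from stably transfected HEK 293 cells; NTPDase3 and NTPDase8 are transiently expressed in COS-7 cells as crude protein extracts. Buffer is 140 mM NaCl, 5 mM KCl, 1 mM MgCl2, 2 mM CaCl2, 10 mM HEPES pH 7.4, with 400 μM ATP, 37 °C, 10 min, stopped at 99 °C. Products are read by capillary electrophoresis (UV 210 nm, UMP internal standard).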

[3] = target: T2, P2Y purinoceptor 4 (Homo sapiens, UniProt P51582); assay: Antagonist activity at human P2Y4 receptor expressed in human 1321N1 cells assessed as inhibition of UTP-induced intracellular calcium mobilization at 100 uM by FLUOstar plate reader; assay type: functional, cell-based
T2 sequence (P51582 whole entry): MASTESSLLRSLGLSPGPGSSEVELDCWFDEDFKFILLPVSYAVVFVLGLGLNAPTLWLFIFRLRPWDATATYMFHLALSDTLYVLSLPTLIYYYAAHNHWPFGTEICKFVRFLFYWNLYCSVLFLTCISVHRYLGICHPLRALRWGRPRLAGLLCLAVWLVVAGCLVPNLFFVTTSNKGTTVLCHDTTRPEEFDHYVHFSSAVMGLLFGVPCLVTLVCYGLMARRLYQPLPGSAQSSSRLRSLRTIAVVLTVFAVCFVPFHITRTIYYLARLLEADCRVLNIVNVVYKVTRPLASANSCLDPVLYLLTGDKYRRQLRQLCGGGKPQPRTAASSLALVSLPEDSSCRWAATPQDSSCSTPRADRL
How it was run: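 Human 1321N1 astrocytoma cells express human P2Y2 or P2Y4, or rat P2Y6. Cells are loaded with Fura-2 AM and preincubated with compound at 100 μM. Inhibition of agonist-induced intracellular calcium release is read as Fura-2 fluorescence. The agonist is UTP for P2Y2 and P2Y4, and UDP for P2Y6.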

[4] = Inhibition of rat NTPDase 3
[5] = target: P2Y purinoceptor 2 (Homo sapiens, UniProt P41231); assay: Antagonist activity at human P2Y2 receptor expressed in human 1321N1 cells assessed as inhibition of UTP-induced intracellular calcium mobilization by FLUOstar plate reader; assay type: functional, cell-based
Sequence of P2Y purinoceptor 2 (P41231 whole entry): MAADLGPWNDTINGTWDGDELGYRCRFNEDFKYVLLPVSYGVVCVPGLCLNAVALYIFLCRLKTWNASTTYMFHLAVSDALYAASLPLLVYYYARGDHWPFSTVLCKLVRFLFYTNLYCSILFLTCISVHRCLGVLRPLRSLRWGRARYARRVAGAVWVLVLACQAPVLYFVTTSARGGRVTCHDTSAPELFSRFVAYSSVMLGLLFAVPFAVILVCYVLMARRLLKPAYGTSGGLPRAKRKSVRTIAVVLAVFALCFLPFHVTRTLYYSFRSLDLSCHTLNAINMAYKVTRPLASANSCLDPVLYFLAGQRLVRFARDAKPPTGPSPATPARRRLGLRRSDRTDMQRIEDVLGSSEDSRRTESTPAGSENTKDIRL
How it was run: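 Fura-2 AM-loaded astrocytoma cells expressing human P2Y2 receptor. Compound is tested at 0.1, 0.3, 1, 3, 10, 30 and 100 μM. The read-out is inhibition of UTP-induced intracellular calcium mobilization.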

[6] = target: T2, P2Y purinoceptor 4; assay: Antagonist activity at human P2Y4 receptor expressed in human 1321N1 cells assessed as inhibition of UTP-induced intracellular calcium mobilization by FLUOstar plate reader; assay type: functional, cell-based
[7] = target: P2Y purinoceptor 6 (Rattus norvegicus, UniProt Q63371); assay: Antagonist activity at rat P2Y6 receptor expressed in human 1321N1 cells assessed as inhibition of UDP-induced intracellular calcium mobilization by NOVOstar plate reader
Sequence of P2Y purinoceptor 6 (Q63371 whole entry): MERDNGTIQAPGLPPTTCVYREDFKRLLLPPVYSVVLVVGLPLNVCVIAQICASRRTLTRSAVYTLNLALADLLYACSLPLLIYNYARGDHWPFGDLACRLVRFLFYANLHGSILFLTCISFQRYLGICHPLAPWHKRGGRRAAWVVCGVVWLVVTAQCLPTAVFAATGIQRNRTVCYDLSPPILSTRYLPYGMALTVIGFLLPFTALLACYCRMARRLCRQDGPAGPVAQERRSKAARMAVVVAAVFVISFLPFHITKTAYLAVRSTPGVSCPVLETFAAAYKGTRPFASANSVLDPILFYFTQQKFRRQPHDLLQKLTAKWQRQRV

SMILES: Cc1ccc(C(=O)Nc2ccc(S(=O)(=O)O)c3cc(S(=O)(=O)O)cc(S(=O)(=O)O)c23)cc1NC(=O)c1cccc(NC(=O)Nc2cccc(C(=O)Nc3cc(C(=O)Nc4ccc(S(=O)(=O)O)c5cc(S(=O)(=O)O)cc(S(=O)(=O)O)c45)ccc3C)c2)c1 [SURAMIN]
- IC50 [1]: 27 µM
- Ki [2]: > 100 µM
- Activity [3]: inactive
- Ki [4]: 12.7 µM
- IC50 [5]: 50 µM

SMILES: Nc1c(S(=O)(=O)O)cc(Nc2ccc(Nc3nc(Cl)nc(Nc4cccc(S(=O)(=O)O)c4)n3)c(S(=O)(=O)O)c2)c2c1C(=O)c1ccccc1C2=O [RB 2]
- IC50 [6]: 5.75 µM
- Ki [2]: > 100 µM
- IC50 [7]: 4.34 µM
- IC50 [5]: 12 µM
